# Screening data from PubChem.
# Sampled rows, rich in hits. Any-hit rate of the full collection: about 5.5%.
# Cl transport mod: modulators of human KCC2 chloride dependent transport. Q9H2X9. KCC2 cells, thallium flux FluoZin-2 fluorescence. B-score of Tl+ flux slope (higher = more flux/activation; lower = inhibition) at 10 µM. 2.2% of 190,000 active;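 active = thallium flux slope and its plate-corrected score both differing from the plate sample mean at a set confidence after two filtering rounds, in either direction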;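 note: slope of fluorescence scaled to starting intensity during 10 to 20 s after thallium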
# STAT3 act: activators of IL-6 induced STAT3 signaling; AID 871; activation (% of control), % at 5.6 µM; U3A cells, IL-6 STAT3-luciferase reporter, luminescence; 100% = signal with IL-6 EC80 alone; 0.91% of 190,000 active;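 active = activation above the screen-wide mean of compound activation plus 3 SD, cut at about 130% in these data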;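 note: 0% = background luminescence of wells with medium and substrate only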
#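 Detection: reporter luminescence signal / Assay system: STAT1-lacking human U3A cells, STAT3 luciferase reporter / Incubation: compound pre-incubation 1 h before IL-6, then 6 h stimulation at 37 °C / Control set: IL-6-only high control / Read-out: % activation relative to IL-6 control / Probe or stimulus: Interleukin-6, 33 ng/mL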
# STAT3 inh-1: inhibitors of IL-6 induced STAT3 signaling; U3A cells, IL-6 STAT3-luciferase reporter, luminescence; host cell line lacks STAT1; inhibition, % at 5.5 µM; 0.89% of 190,000 active; AID 862;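 active = inhibition above the mean inhibition across all screened compounds plus 3 SD, cut at about 44% in these data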;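 note: 0% = DMSO only wells and 100% = 100 µM nifuroxazide control wells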
# STAT1 inh: inhibitors of IFN-gamma induced STAT1 signaling; NIH 3T3 STAT1-luciferase reporter, luminescence; inhibition, % at 5.5 µM; 0.35% of 200,000 active;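 active = inhibition above a set limit, the mean inhibition across all tested compounds plus 3 SD, cut at about 34% in these data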;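 note: 0% = IFN-gamma with DMSO and 100% = IFN-gamma with 300 µM nifuroxazide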
# HSV replic up: increases HSV replication in cells; HSV replication augmentation in cells, fold increase; maximum fold increase; 0.005% of 220,000 active; in the data active = maximum fold increase above about 1.5; inconclusive = no clear call, values can overlap the other calls; tested in PC3 cells
# STAT1 activator: increases IFN-gamma driven STAT1 reporter signal | NIH 3T3 STAT1-luciferase reporter, luminescence; 100% = IFN-gamma alone, no compound | activation (% of control), % at 5.5 µM | 2.6% of 200,000 active;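 active = activation above the screen-wide mean activation plus 3 SD, cut at about 130% in these data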;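 note: raw ratio to IFN-gamma control signal so 100% means no change and 0% no light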
# STAT3 inh-2: STAT3 inhibition, confirmation assay; shares compounds with STAT3 inh-1; U3A cells, IL-6 STAT3 luciferase reporter, luminescence; cell line lacks STAT1; inhibition, % at 5.7 µM; 45% of 1,200 active;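 active = inhibition above the hit cutoff computed for the primary STAT3 screen, cut at about 44% in these data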;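 note: 0% = IL-6 plus DMSO and 100% = IL-6 plus nifuroxazide control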
# NFkB inh STAT3ct: inhibits NF-kappaB, counter-screen to STAT3 inhibitors. shares compounds with STAT3 inh-1. AID 1308. HEK293T NF-kB luciferase reporter, TNF-alpha induced. inhibition, % at 5.7 µM. 36% of 1,200 active;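 active = inhibition above the mean of solvent-only control wells plus 3 SD, cutoff set per campaign, cut at about 13% in these data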;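 note: 0% = TNF-alpha with DMSO and 100% = TNF-alpha with MG high control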
# STAT1 inh STAT3c: inhibits STAT1, counter-screen to STAT3 inhibitors. shares compounds with STAT3 inh-1. NIH 3T3 STAT1-luciferase reporter, IFN-gamma induced, luminescence. inhibition, % at 5.7 µM. 27% of 1,200 active. AID 1317;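 active = inhibition above the mean plus 3 SD of solvent-only control wells, limit set per screening run, cut at about 16% in these data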;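 note: 0% = DMSO with IFN-gamma and 100% = nifuroxazide control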
# Active calls of the source: *; i = inactive; ? = inconclusive; . = not tested or not shown.
SMILES,Cl transport mod,STAT3 act,STAT3 inh-1,STAT1 inh,HSV replic up,STAT1 activator,STAT3 inh-2,NFkB inh STAT3ct,STAT1 inh STAT3c
NC(=S)n1[nH]c(-c2ccc([N+](=O)[O-])cc2)c(N=Nc2ccc(Cl)cc2)c1=O,-1.4,51,61*,27,i,73,54*,14*,37*
CCCOc1ccc(-c2nnc(-c3cccs3)o2)cc1,0.76,46,66*,-18,i,117,36,-4,-68
Cc1ccoc1C(=O)NCCNc1ccc(Cl)cc1[N+](=O)[O-],-0.6,97,3,-7,i,106,.,.,.
Cc1nc2ccccc2cc1OCc1ccccc1,-2.2,49,69*,19,.,83,50*,8,3
O=C(c1ccc(COc2ccc(Cl)cc2)o1)N1CCN(Cc2ccc3c(c2)OCO3)CC1,.,98,7,-3,i,103,.,.,.
COC(=O)c1ccc(-c2nc3ccccc3[nH]2)cc1,0.052,57,52*,-23,i,122,22,-23,-91
Cc1ccc(-n2c(-c3ccccc3)c[n+]3c2CCC3)cc1,0.91,51,62*,26,i,76,50*,2,23*
COc1cc(C2C(C#N)=C(N)N(c3ccc(F)cc3)C3=C2S(=O)(=O)CC3)ccc1O (stereo unspecified),0.14,95,10,-5,i,104,.,.,.
O=C(O)c1ccccc1-c1ccccc1C(=O)NCc1cccc(C(F)(F)F)c1,-0.19,108,-4,-1,i,99,.,.,.
O=C(Nc1ccc(S(=O)(=O)N2CCN(Cc3ccccc3)CC2)cc1)c1cnccn1,0.18,36,82*,21,i,81,75*,25*,23*
O=C(c1cc(-c2ccc(Cl)cc2Cl)on1)N1CCOCC1,0.041,60,50*,2,i,99,22,-11,-89
NC(=O)c1ccsc1NC(=O)c1ccc(N2CCCC2=O)cc1,0.72,51,62*,10,i,90,13,-24,-100
CCOC(=O)CC1C(=O)NCCN1C(=O)c1cc2c(=O)n3ccccc3nc2s1 (stereo unspecified),-1.4,120,-19,3,.,97,.,.,.
CCc1ccc(NC(=O)CN(c2ccccc2)S(=O)(=O)N(C)C)cc1,-0.59,86,24,-3,i,101,.,.,.
COc1cc2ncnc(NCc3ccc(C)cc3)c2cc1OC,-0.2,99,7,7,i,94,.,.,.
Cc1cc(N2CCCC2)nc2ccccc12,0.67,94,13,-9,i,106,.,.,.
COc1cccc(/C=N/Nc2nccnc2Cl)c1O,0.6,34,83*,-4,i,102,21,24*,-8
O=c1c(Cc2ccc(F)cc2)c(O)ccn1CCCn1ccnc1,-0.1,96,9,-12,i,108,.,.,.
COc1cc(C(=O)NCC(c2cccnc2)N2CCN(c3ccc(F)cc3)CC2)cc(OC)c1OC (stereo unspecified),0.62,110,-11,7,i,92,.,.,.
S=C(NCCc1ccccc1)Nc1cccc2cnccc12,0.62,44,68*,26,i,76,73*,25*,23*
O=c1c2c3n(c(=S)nc2[nH]n1-c1ccccc1)CCCCC3,1.2,88,14,-3,i,102,.,.,.
O=C(O)[C@@H](O)[C@H](O)C(=O)O,.,.,.,.,i,.,.,.,.
O=C(c1ccccc1)c1cnc(-c2ccc(Cl)cc2)s1,0.034,64,48*,-18,i,116,21,-15,-70
CC(=O)N1CCN(CC(=O)Nc2ccccc2Sc2ccccc2)CC1,0.41,96,6,17,i,85,.,.,.
c1cc(CNC23CC4CC(CC(C4)C2)C3)ccn1,0.18,99,4,-3,i,101,.,.,.
SMILES,Cl transport mod,STAT3 act,STAT3 inh-1,STAT1 inh,HSV replic up,STAT1 activator,STAT3 inh-2,NFkB inh STAT3ct,STAT1 inh STAT3c
CC(C)(C)SCCNC(=O)/C=C/c1ccc([N+](=O)[O-])cc1,-0.13,102,-1,-5,i,105,.,.,.
O=C(O)c1ccc(-n2c(O)c(C=C3N=c4ccccc4=N3)sc2=S)cc1,0.72,.,.,.,i,.,.,.,.
Cc1nn2cc(-c3ncc(C(F)(F)F)cc3Cl)cnc2c1Br,0.13,63,47*,-32,i,129*,47*,10,-43
Cc1ccc(S(=O)(=O)C(C#N)c2nc3ccccc3nc2N2CCN(C)CC2)cc1 (stereo unspecified),0.49,67,44*,-10,i,109,59*,19*,3
Cc1nc(CSc2ccc(Cl)cc2)cc(NCc2ccccc2)n1,.,103,4,2,i,98,.,.,.
Cc1ccc2c(COC(=O)C3=COCCO3)cc(=O)oc2c1,.,68,44*,-36,i,132*,-3,-34,-81
COc1ccc(-c2nc3ccccc3s2)cc1O,-1.9,25,92*,10,i,91,53*,1,-16
CCCCc1ccc(NC(=O)c2cnccn2)cc1,-0.52,48,62*,26,i,75,29,-23,-66
OC1(c2cccc(C(F)(F)F)c2)CCN(c2ncnc3c2[nH]c2ccccc23)CC1,.,119,-15,27,.,75,.,.,.
COc1ccc(CNC(=O)c2ccc(SC)cc2OC)cc1,0.075,96,10,-1,i,101,.,.,.
CC(=O)Nc1ccc(Nc2cc(-c3ccccc3)nc3ncnn23)cc1,-0.64,86,18,-5,i,103,.,.,.
Cc1cc(C)c2nc(NC(=O)c3ccc(OCC4CCCO4)cc3)sc2c1 (stereo unspecified),-0.22,60,47*,-8,i,107,36,0,-11
Cc1ccc(NC2=Nc3ccccc3CC2)cc1,0.29,67,44*,5,i,95,32,-10,-62
COCCn1c(C)cc(C(=O)CSc2nnc3ccccn23)c1C,.,43,74*,31,i,72,21,0,-32
